From ChEMBL document CHEMBL3877264, “Quinolidene-rhodanine conjugates: Facile synthesis and biological evaluation” (Eur J Med Chem, 2017)
Converted amounts (≈) assume the structure as drawn.

Tests used:
Staphylococcus aureus [1] = assay: Growth inhibition of Staphylococcus aureus NCIM 2010 at 10 ug/ml measured after 12 hrs relative to control; type: functional; settings: NCIM 2010, 12 h, read-out: GI
How it was run: (§1)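 Bacteria grown in LB at 37 °C and 180 rpm to OD 1. Compounds added to wells, then 0.1% inoculum of 1 OD culture (620 nm). Growth read as OD at 620 nm after 8 h for gram-negative and after 12 h for gram-positive strains.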

Bacillus subtilis = assay: Growth inhibition of Bacillus subtilis NCIM 2079 at 3 ug/ml measured after 12 hrs relative to control; type: functional; settings: NCIM 2079, 12 h, read-out: GI; how it was run: as §1
Pseudomonas fluorescens [2] = assay: Growth inhibition of Pseudomonas fluorescens NCIM 2036 at 30 ug/ml measured after 8 hrs relative to control; type: functional; settings: NCIM 2036, 8 h, read-out: GI; how it was run: as §1
Pseudomonas fluorescens [3] = assay: Growth inhibition of Pseudomonas fluorescens NCIM 2036 at 10 ug/ml measured after 8 hrs relative to control; type: functional; settings: NCIM 2036, 8 h, read-out: GI; how it was run: as §1
Staphylococcus aureus [4] = assay: Antibacterial activity against of Staphylococcus aureus NCIM 2010 measured after 12 hrs; type: functional; settings: NCIM 2010, 12 h; how it was run: as §1
[5] = tested on: Mycobacterium tuberculosis; assay: Growth inhibition of Mycobacterium tuberculosis H37Ra ATCC 25177 at active stage at 100 ug/ml measured after 8 days by XTT dye based two fold dilution method relative to control; type: functional; settings: H37Ra ATCC 25177, 192 h, read-out: GI
How it was run: (§2)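 MTB H37Ra was grown in Dubos medium, then exposed in Mycobacterium pheli minimal medium (pH 6.6) to compounds dissolved in DMSO. The assay ended on day 8 (active) or day 12 (dormant). Viable cells were measured by XTT reduction menadione assay at 470 nm, blank-corrected, relative to vehicle control. Triplicates were expressed as mean ± SD. MIC came from dose-response curves.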

[6] = tested on: Mycobacterium tuberculosis; assay: Growth inhibition of Mycobacterium tuberculosis H37Ra ATCC 25177 at active stage at 50 ug/ml measured after 8 days by XTT dye based two fold dilution method relative to control; type: functional; settings: H37Ra ATCC 25177, 192 h, read-out: GI; how it was run: as §2
[7] = tested on: Mycobacterium tuberculosis; assay: Growth inhibition of Mycobacterium tuberculosis H37Ra ATCC 25177 at dormant stage at 100 ug/ml measured after 12 days by XTT dye based two fold dilution method relative to control; type: functional; settings: H37Ra ATCC 25177, 288 h, read-out: GI; how it was run: as §2
[8] = tested on: Mycobacterium tuberculosis; assay: Growth inhibition of Mycobacterium tuberculosis H37Ra ATCC 25177 at dormant stage at 25 ug/ml measured after 12 days by XTT dye based two fold dilution method relative to control; type: functional; settings: H37Ra ATCC 25177, 288 h, read-out: GI; how it was run: as §2
[9] = tested on: Mycobacterium tuberculosis; assay: Growth inhibition of Mycobacterium tuberculosis H37Ra ATCC 25177 at dormant stage at 1.56 ug/ml measured after 12 days by XTT dye based two fold dilution method relative to control; type: functional; settings: H37Ra ATCC 25177, 288 h, read-out: GI; how it was run: as §2
[10] = tested on: Mycobacterium tuberculosis; assay: Growth inhibition of Mycobacterium bovis BCG ATCC 35743 at dormant stage at 100 ug/ml measured after 12 days by nitrate reductase dye based two fold dilution method relative to control; type: functional; settings: BCG str. ATCC 35743, 288 h, read-out: GI
How it was run: (§3)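 M. bovis BCG was grown in Dubos medium and assayed in Mycobacterium pheli minimal medium (pH 6.6), with compounds from DMSO stocks. Incubation lasted 8 days for active and 12 days for dormant cultures. Viability was read by nitrate reductase at 540 nm against cell-free blanks, with vehicle set as 100% growth. Primary screen was at 30, 10 and 3 µg/ml, in triplicate, mean ± SD. MIC was taken from dose-response curves.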

[11] = tested on: Mycobacterium tuberculosis; assay: Growth inhibition of Mycobacterium bovis BCG ATCC 35743 at dormant stage at 50 ug/ml measured after 12 days by nitrate reductase dye based two fold dilution method relative to control; type: functional; settings: BCG str. ATCC 35743, 288 h, read-out: GI; how it was run: as §3
[12] = tested on: Mycobacterium tuberculosis; assay: Growth inhibition of Mycobacterium bovis BCG ATCC 35743 at dormant stage at 25 ug/ml measured after 12 days by nitrate reductase dye based two fold dilution method relative to control; type: functional; settings: BCG str. ATCC 35743, 288 h, read-out: GI; how it was run: as §3
[13] = tested on: Mycobacterium tuberculosis; assay: Growth inhibition of Mycobacterium bovis BCG ATCC 35743 at dormant stage at 12.5 ug/ml measured after 12 days by nitrate reductase dye based two fold dilution method relative to control; type: functional; settings: BCG str. ATCC 35743, 288 h, read-out: GI
[14] = tested on: Mycobacterium tuberculosis; assay: Growth inhibition of Mycobacterium bovis BCG ATCC 35743 at dormant stage at 6.25 ug/ml measured after 12 days by nitrate reductase dye based two fold dilution method relative to control; type: functional; settings: BCG str. ATCC 35743, 288 h, read-out: GI; how it was run: as §3
[15] = tested on: Mycobacterium tuberculosis; assay: Growth inhibition of Mycobacterium bovis BCG ATCC 35743 at dormant stage at 3.13 ug/ml measured after 12 days by nitrate reductase dye based two fold dilution method relative to control; type: functional; settings: BCG str. ATCC 35743, 288 h, read-out: GI; how it was run: as §3
[16] = tested on: Mycobacterium tuberculosis; assay: Growth inhibition of Mycobacterium bovis BCG ATCC 35743 at dormant stage at 0.78 ug/ml measured after 12 days by nitrate reductase dye based two fold dilution method relative to control; type: functional; settings: BCG str. ATCC 35743, 288 h, read-out: GI; how it was run: as §3
[17] = tested on: Mycobacterium tuberculosis; assay: Growth inhibition of Mycobacterium bovis BCG ATCC 35743 at active stage at 50 ug/ml measured after 8 days by nitrate reductase dye based two fold dilution method relative to control; type: functional; settings: BCG str. ATCC 35743, 192 h, read-out: GI
[18] = tested on: Mycobacterium tuberculosis; assay: Growth inhibition of Mycobacterium bovis BCG ATCC 35743 at active stage at 6.25 ug/ml measured after 8 days by nitrate reductase dye based two fold dilution method relative to control; type: functional; settings: BCG str. ATCC 35743, 192 h, read-out: GI; how it was run: as §3
[19] = tested on: Mycobacterium tuberculosis; assay: Growth inhibition of Mycobacterium bovis BCG ATCC 35743 at active stage at 0.78 ug/ml measured after 8 days by nitrate reductase dye based two fold dilution method relative to control; type: functional; settings: BCG str. ATCC 35743, 192 h, read-out: GI; how it was run: as §3
[20] = tested on: Mycobacterium tuberculosis; assay: Growth inhibition of Mycobacterium bovis BCG ATCC 35743 at dormant stage at 30 ug/ml measured after 12 days by nitrate reductase dye based two fold dilution method relative to control; type: functional; settings: BCG str. ATCC 35743, 288 h, read-out: GI; how it was run: as §3
Candida albicans = assay: Antifungal activity against Candida albicans NCIM 3471 by standard agar method; type: functional
How it was run: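 MICs determined by standard agar method; DMSO as solvent control.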

[21] = Cytotoxicity against primary HUVEC assessed as growth inhibition at 100 ug/ml measured after 48 hrs by MTT assay relative to control; type: toxicity, cell-based; settings: human, read-out: GI
[22] = Cytotoxicity against human THP1 cells measured after 48 hrs by MTT assay; type: toxicity, cell-based, THP-1
How it was run: (§4)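 MTT assay with 48 h compound exposure. THP-1 macrophages made by 24 h PMA treatment. Each concentration tested in triplicate in one experiment. % cytotoxicity = (control−test)/(control−blank)×100, with control = cells + DMSO and blank = medium without cells. IC50 from % survival versus concentration plots.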

[23] = Cytotoxicity against human THP1 cells assessed as growth inhibition at 100 ug/ml measured after 48 hrs by MTT assay relative to control; type: toxicity, cell-based, THP-1; settings: read-out: GI; how it was run: as §4
[24] = Cytotoxicity against […]-differentiated human THP1 cells assessed as growth inhibition at 100 ug/ml measured after 48 hrs by MTT assay relative to control; type: toxicity, cell-based, THP-1; settings: read-out: GI; how it was run: as §4
[25] = Cytotoxicity against human A549 cells measured after 48 hrs by MTT assay; type: toxicity, cell-based
[26] = Cytotoxicity against human PANC1 cells assessed as growth inhibition at 100 ug/ml measured after 48 hrs by MTT assay relative to control; type: toxicity, cell-based, PANC-1; settings: read-out: GI
[27] = Selectivity index, ratio of GI50 for human THP1 cells to MIC for Mycobacterium tuberculosis H37Ra ATCC 25177 at dormant stage; type: toxicity, cell-based, THP-1; settings: read-out: Selectivity Index
How it was run: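 SI is the cell-line GI50 divided by the dormant-stage mycobacterial MIC. […] THP-1 macrophages were PMA-differentiated for 24 h.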

Row | SMILES | inhibition of growth at 10 µg/mL (Staphylococcus aureus [1]) [%] | inhibition of growth at 3 µg/mL (Bacillus subtilis) [%] | inhibition of growth at 30 µg/mL (Pseudomonas fluorescens [2]) [%] | inhibition of growth at 10 µg/mL (Pseudomonas fluorescens [3]) [%] | MIC (Staphylococcus aureus [4]) [µg/mL] | inhibition of growth at 100 µg/mL [5] [%] | inhibition of growth at 50 µg/mL [6] [%] | inhibition of growth at 100 µg/mL [7] [%] | inhibition of growth at 25 µg/mL [8] [%] | inhibition of growth at 1.56 µg/mL [9] [%] | inhibition of growth at 100 µg/mL [10] [%] | inhibition of growth at 50 µg/mL [11] [%] | inhibition of growth at 25 µg/mL [12] [%] | inhibition of growth at 30 µg/mL [20] [%] | inhibition at 48 h, 100 ug/ml [21] [%] | GI50 at 48 h [22] [µg/mL] | inhibition at 48 h, 100 ug/ml [23] [%] | inhibition at 48 h, 100 ug/ml [24] [%] | GI50 at 48 h [25] [µg/mL] | inhibition at 48 h, 100 ug/ml [26] [%] | further results
1 | CCOc1ccc2nc(Cl)c(/C=C3\SC(=S)NC3=O)cc2c1 | 46.8 | -34 | 76 | 41 | > 30 | 111 | 100 | 105 | 105 | -9.88 | 99.5 | 99.6 | 100 | 94.5 | 33 | > 100 | 28.6 | 35.1 | > 100 | 30.1 | inhibition of growth at 12.5 µg/mL [13]: 101%; inhibition of growth at 6.25 µg/mL [14]: 101%; inhibition of growth at 3.13 µg/mL [15]: 100%; inhibition of growth at 0.78 µg/mL [16]: -57%; inhibition of growth at 50 µg/mL [17]: 98.1%; inhibition of growth at 6.25 µg/mL [18]: 101%; inhibition of growth at 0.78 µg/mL [19]: -51.8%; MIC (Candida albicans): 125 µg/mL (≈ 356 µM); selectivity ratio [27]: 28.6
2 | O=C(O)CN1C(=O)/C(=C/c2cc3cc(F)ccc3nc2Cl)SC1=S | -1.12 | -1.39 | 2.4 | 1.08 | > 30 | 100 | 82.8 | 119 | 27.7 | 22.6 | 98.2 | 99.8 | 99.8 | 28.2 | 31.2 | > 100 | 27.6 | 14.5 | > 100 | 20.8 | inhibition of growth at 12.5 µg/mL [13]: 99.8%; inhibition of growth at 6.25 µg/mL [14]: 100%; inhibition of growth at 3.13 µg/mL [15]: 99.5%; inhibition of growth at 0.78 µg/mL [16]: 98.5%; MIC (Candida albicans): 50 µg/mL (≈ 131 µM)
3 | Cc1cccc2cc(/C=C3\SC(=S)N(CC(=O)O)C3=O)c(Cl)nc12 | -4.38 | -3.67 | 54.8 | 21.3 | > 30 | 98.5 | 107 | 100 | 96.8 | 15.7 |  |  |  | 70 | 34 | > 100 | 32.3 | 25 | > 100 | 5.9 | selectivity ratio [27]: 5
